Source: ChEMBL document CHEMBL1151227, “Hyperjovinols A and B: Two new phloroglucinol derivatives from Hypericum jovis with antioxidant activity in cell cultures” (J Nat Prod, 2004)

Tests used:
[1] = Cytotoxicity against human skin fibroblasts assessed as cell viability by trypan blue exclusion assay relative to control; type: cell-based; settings: fibroblast
How it was run: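 Normal human skin fibroblasts (lab-derived) grown in MEM with 10% FBS to confluency, then exposed to compounds (diluted from DMSO into medium) for 4 h. Viability was judged against untreated cells by Trypan Blue exclusion, with microscopic inspection for cytotoxicity.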

[2] = test system: Fibroblast; experiment: Inhibition of endogenous ROS production in human skin fibroblast assessed as DCF-fluorescence at 10 uM after 4 hrs by DCFH-DA assay relative to control; parameters: scale not given: the % may be the effect or the level left
[3] = test system: Fibroblast; experiment: Inhibition of endogenous ROS production in human skin fibroblast assessed as DCF-fluorescence at 100 uM after 4 hrs by DCFH-DA assay relative to control; parameters: scale not given: the % may be the effect or the level left

**Q.** For CC(C)=CCCC1(C)CCc2c(O)cc(O)c(C(=O)C(C)C)c2O1 (stereo not given), which Activity [1] is on record?
**A.** Non-toxic

**Q.** And the Activity [2]?
**A.** 81.5%

**Q.** And the Activity [3]?
**A.** 73%

**Q.** What does the source list for CC(C)=CCCC1(C)CCc2c(cc(O)c(C(=O)C(C)C)c2O)O1 (stereo not given)?
**A.** Activity [1]: Non-toxic; Activity [2]: 94.1%; Activity [3]: 62.4%

**Q.** What does the source list for CC(C)=CCC/C(C)=C/COc1cc(O)c(C(=O)C(C)C)c(O)c1?
**A.** Activity [1]: Non-toxic; Activity [2]: 92.2%; Activity [3]: 61.5%

**Q.** Which Activity [1] does the source give for CC(C)=CCC/C(C)=C/Cc1c(O)cc(O)c(C(=O)C(C)C)c1O here?
**A.** Non-toxic

**Q.** And the Activity [2]?
**A.** 79.4%

**Q.** What about the Activity [3] of the same compound?
**A.** 50.8%

**Q.** With CC(C)=CCCC(C)(O)CCc1c(O)cc(O)c(C(=O)C(C)C)c1O (stereo not given) [HYPERJOVINOL A] as the compound, how does the Activity [1] read?
**A.** Non-toxic

**Q.** And the Activity [2]?
**A.** 76.1%

**Q.** What about the Activity [3] of the same compound?
**A.** 49.2%

**Q.** Which Activity [1] does the source give for CC(C)C(=O)c1c(O)cc2c(c1O)C[C@@H]1C(C)(C)CCC[C@@]1(C)O2 [HYPERJOVINOL B] here?
**A.** Non-toxic

**Q.** And the Activity [2]?
**A.** 89.7%

**Q.** And the Activity [3]?
**A.** 57.1%

**Q.** With Cc1c(C)c2c(c(C)c1O)CCC(C)(C(=O)O)O2 (stereo not given) [TROLOX] as the compound, how does the Activity [2] read?
**A.** 81.4%

**Q.** And the Activity [3]?
**A.** 55.2%
